Test [1] relates to SH-SY5Y. Description: Antiproliferative activity against human SH-SY5Y cells after 24 hrs Alamar blue assay. It is filed as functional, cell-based. In a few lines:
(§1)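 Alamar Blue viability: 1-5x10^4 cells/well treated 24 h, then Alamar Blue (pre-warmed) 4-6 h at 37 °C in the dark. Fluorescence read at 590 nm (excitation 544 nm), background of medium plus dye subtracted, untreated cells = 100% viability. Miconazole 10 µM as cell-death control. Range 1 µM-1 mM, triplicate on two independent days. pEC50 from non-linear sigmoidal regression.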
In general terms: Resazurin is reduced to fluorescent resorufin, in cell work by metabolically active cells.

The nature of test [2]: Antiproliferative activity against human chemosensitive MUTU-I cells after 24 hrs Alamar blue assay. It is filed as functional, cell-based. In a few lines:
as §1

Test [3] relates to DG-75. Nature of the test: Antiproliferative activity against human DG75 cells after 24 hrs Alamar blue assay. It is filed as functional, cell-based. To be noted: DG-75, 24 h. In a few lines: as §1
The nature of test [4]: Induction of apoptosis in human chemosensitive MUTU-I cells assessed as accumulation at pre-G1 phase at 10 uM by propidium iodide FACS analysis. The test is classed as functional. The essentials: (§2)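 750,000 MUTU-I cells per sample treated for the stated time, then harvested (300 ×g, 5 min), washed in ice-cold PBS and fixed overnight at 4 °C in 70% ethanol. Stained with RNase A and propidium iodide, 30 min at 37 °C in the dark. Flow cytometry counted 10,000 gated cells for cell-cycle phases. Taxol 10 µM as positive control.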
(A flow cytometer gives signals particle by particle.)

For test [5], the system named is MUTU-I. Nature of the test: Induction of apoptosis in human chemosensitive MUTU-I cells assessed as caspase 3/7 activation at 10 uM after 5 hrs. It is filed as functional, cell-based. The essentials: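 Caspase 3/7 activity by homogeneous fluorogenic kit: 0.5x10^5 cells exposed to compound (10 µM) for 5 h, then 100 µl Z-DEVD-R110 substrate added. After 2 h, cleaved substrate measured at 521 nm (excitation 499 nm).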

Test [6] relates to MUTU-I. Nature of the test: Induction of apoptosis in human chemosensitive MUTU-I cells assessed as induction of PARP cleavage at 10 uM after 8 hrs. The test is classed as functional, cell-based. The essentials:
(§3)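 PARP cleavage by Western blot: 5x10^6 cells pelleted (500 ×g, 5 min), washed, and lysed in Laemmli buffer with protease inhibitors. Lysates run on 8% SDS-PAGE, transferred to PVDF, and probed with anti-PARP detecting full-length 113 kDa and cleaved 85 kDa forms. HRP secondary antibody, chemiluminescence detection.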

The test system of test [7] is MUTU-I. Description: Induction of apoptosis in human chemosensitive MUTU-I cells assessed as chromatin condensation and membrane bledding at 10 uM after 8 hrs. It is filed as functional, cell-based. In a few lines: (§4)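 Cells at 3x10^5 cells/mL exposed for 4 h or 8 h. 150 µl aliquots were cytocentrifuged onto slides (500 ×g, 2 min), air-dried, methanol-fixed, and stained with eosin Y and methylene blue. Morphology was examined by light microscopy at 60x.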

In test [8] the test system is MUTU-I. Nature of the test: Induction of apoptosis in human chemosensitive MUTU-I cells assessed as caspase 3/7 activation at 10 uM after 4 hrs. The test is classed as functional, cell-based.
For test [9], the system named is MUTU-I. Nature of the test: Induction of apoptosis in human chemosensitive MUTU-I cells assessed as induction of PARP cleavage at 10 uM after 4 hrs. It is filed as functional, cell-based. In a few lines:
as §3

The subject of test [10] is MUTU-I. Nature of the test: Induction of apoptosis in human chemosensitive MUTU-I cells assessed as chromatin condensation and membrane bledding at 10 uM after 4 hrs. The test is classed as functional, cell-based. The essentials: as §4
Test [11] deals with T1, Tyrosine-protein phosphatase non-receptor type 1 (Homo sapiens) (UniProt P18031).
T1 sequence (whole entry): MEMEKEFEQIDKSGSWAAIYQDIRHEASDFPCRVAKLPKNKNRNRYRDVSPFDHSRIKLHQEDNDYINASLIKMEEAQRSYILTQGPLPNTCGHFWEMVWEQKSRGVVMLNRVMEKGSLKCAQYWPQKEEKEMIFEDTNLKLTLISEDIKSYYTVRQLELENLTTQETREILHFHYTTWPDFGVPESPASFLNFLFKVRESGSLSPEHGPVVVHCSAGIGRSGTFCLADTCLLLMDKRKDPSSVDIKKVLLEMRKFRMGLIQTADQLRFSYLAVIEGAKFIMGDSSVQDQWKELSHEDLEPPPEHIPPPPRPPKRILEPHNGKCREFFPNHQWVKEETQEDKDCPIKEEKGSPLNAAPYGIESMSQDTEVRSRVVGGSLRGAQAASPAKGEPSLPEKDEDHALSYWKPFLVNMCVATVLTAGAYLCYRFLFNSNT
Description: Inhibition of human recombinant PTP1B in chemosensitive MUTU-I cells after 30 mins. It is filed as cell-based. The essentials: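 Recombinant PTP1B expressed in E. coli, incubated with compound and a phosphopeptide substrate for 30 min at 30 °C. Released phosphate detected by malachite green at 620 nm and quantified against a phosphate standard curve. Suramin as positive control.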

In test [12] the target is Tubulin (Homo sapiens) (UniProt P68371+Q9H4B7+P0DPH7+P68366+Q13509+Q71U36+P04350+Q3ZCM7+P07437+P68363+Q9BQE3+Q6PEY2+Q13885+Q9BVA1+Q9BUF5). Description: Inhibition of tubulin polymerisation in human chemosensitive MUTU-I cells after 30 mins. It is filed as cell-based.
Test [13] deals with MUTU-I. Description: Induction of apoptosis in human chemosensitive MUTU-I cells assessed as accumulation at G2/M phase after 2 to 8 hrs by propidium iodide FACS analysis relative to taxol. The test is classed as functional, cell-based. The essentials:
as §2

Test [14] deals with T2, Sodium-dependent serotonin transporter (Homo sapiens, UniProt P31645). To be noted: HEK293, at 100 µM.
Target sequence in this assay (P31645 whole entry, looked up): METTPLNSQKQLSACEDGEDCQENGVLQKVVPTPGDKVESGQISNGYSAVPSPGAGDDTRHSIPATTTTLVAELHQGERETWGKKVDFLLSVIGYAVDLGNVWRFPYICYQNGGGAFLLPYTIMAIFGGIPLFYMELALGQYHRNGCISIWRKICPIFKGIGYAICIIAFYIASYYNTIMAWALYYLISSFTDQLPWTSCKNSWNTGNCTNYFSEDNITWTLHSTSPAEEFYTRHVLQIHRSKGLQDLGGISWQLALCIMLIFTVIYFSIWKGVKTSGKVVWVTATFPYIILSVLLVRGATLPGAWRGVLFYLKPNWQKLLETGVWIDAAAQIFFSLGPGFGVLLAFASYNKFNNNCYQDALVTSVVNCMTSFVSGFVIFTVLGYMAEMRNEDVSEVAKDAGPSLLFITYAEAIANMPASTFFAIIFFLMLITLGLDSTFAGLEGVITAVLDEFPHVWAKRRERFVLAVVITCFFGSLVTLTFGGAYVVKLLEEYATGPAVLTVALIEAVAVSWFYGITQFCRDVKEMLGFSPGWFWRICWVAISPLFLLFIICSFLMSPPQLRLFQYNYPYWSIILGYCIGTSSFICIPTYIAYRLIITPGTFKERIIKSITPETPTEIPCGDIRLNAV
Test [15] addresses T2, Sodium-dependent serotonin transporter. The conditions noted are these: HEK293, at 1 µM.
Target sequence in this assay (P31645 whole entry, looked up): as above
For test [16], the system named is SH-SY5Y. Nature of the test: Cytotoxicity against human SH-SY5Y cells expressing human SERT assessed as decrease in cell viability after 48 hrs neutral red dye assay. The test is classed as functional, cell-based.
Test [17] deals with DG-75. Description: Cytotoxicity against human chemoresistant DG75 cells expressing SERT assessed as decrease in cell viability 10 or 50 uM after 72 hrs Alamar blue assay. It is filed as functional, cell-based. The conditions noted are these: DG-75, 72 h. In a few lines:
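1-5x10^4 cells/200 µl given 10 or 50 µM for 24 h (MUTU-I, MDA-MB231, PBMC) or […]. Alamar Blue at 37 °C in the dark 4-6 h, then fluorescence read with 544/590 nm. Media-only background subtracted; untreated cells set as 100% viability. Mean of six points (triplicate, two independent days). PBMCs from a healthy donor, isolated by ficoll density separation.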

For test [18], the system named is HEK293. Description: Cytotoxicity against human HEK293 cells assessed as decrease in cell viability after 48 hrs neutral red dye assay. The conditions noted are these: HEK293, 48 h. The test is classed as functional, cell-based. In a few lines: (§5)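 5x10^4 cells/well grown to sub-confluence (24-36 h), then exposed to compound 48 h. Neutral red dye 3+1 h, solubilised in 50% ethanol/1% acetic acid, absorbance 540 nm (690 nm background). Viability as percent of vehicle-treated cells; pEC50 by non-linear sigmoidal regression over 4 concentrations, triplicate on two independent days. Controls 30 mM sodium azide, 2% Triton-X. HEK293-hSERT cells kept in Geneticin, used up to 30 passages.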

Test [19] has as its system HEK293. Description: Cytotoxicity against human HEK293 cells expressing human SERT assessed as decrease in cell viability after 48 hrs neutral red dye assay. It is filed as functional, cell-based. To be noted: HEK293, 48 h. In a few lines:
as §5

Test [20] addresses T2, Sodium-dependent serotonin transporter. Nature of the test: Inhibition of [3H]-serotonin reuptake at human SERT expressed in HEK293 cells after 15 to 20 mins by fluorescence neurotransmitter transporter assay. The test is classed as cell-based.
Target sequence in this assay (P31645 whole entry): as the sequence (P31645 whole entry, looked up) above

The results in this text go back to ChEMBL document CHEMBL1671778, “Synthesis and serotonin transporter activity of 1,3-bis(aryl)-2-nitro-1-propenes as a new class of anticancer agents” (Bioorg Med Chem, 2011).

Activity calls are given as the source filed them. The calls are words filed in the database; no cut-off is given here. Bounds are passed on as bounds.

Regarding `ON=C(Cc1ccc2c(c1)OCO2)Cc1ccc2c(c1)OCO2`, the EC50 (commonly the concentration giving half of the maximal effect) is 63.1 µM in test [1], 25.1 µM in test [2] and 50.1 µM in test [3].

Consider `COc1ccc(/C=C(/Cc2ccc(OC)cc2)[N+](=O)[O-])cc1`, for which the EC50 in test [1] is 12.6 µM; in test [2] it was 2.51 µM; in [3], 12.6 µM. The Activity in test [4] was determined as 32%. Further, the outcome in [5], in test [6], in test [7], in test [8], in [9] and in test [10] was Active. Also, in test [13], the result was Active. Moreover, the inhibition result in [11] and in [12] was “inactive” in each case. In addition, the inhibition (as a rule, the drop in the measured response relative to a control, in per cent) stood at 10% in test [14] and 25% in test [15].

Take `O=CNC(Cc1ccc2c(c1)OCO2)Cc1ccc2c(c1)OCO2`: the EC50 in test [16] was above 10000 µM; in [1] it was 224 µM; in test [17], 15.8 µM; in test [18] it was above 10000 µM; in test [19], 1580 µM; in test [2], 63.1 µM. In test [3], this molecule showed a concentration for a half-maximal effect (EC50) of 158 µM. The inhibition stood at 55% in test [14] and 18% in test [15].

On to `NC(Cc1ccc2c(c1)OCO2)Cc1ccc2c(c1)OCO2`, for which the EC50 was 31.6 µM in test [16]; 31.6 µM in test [1]; 15.8 µM in test [17]; 25.1 µM in test [18]; 31.6 µM in test [19]; 50.1 µM in test [2]. This molecule also showed a concentration giving a half-maximal response (EC50) in test [3] of 251 µM. In addition, in test [20], half-maximal inhibition (IC50) was put at 1.6 µM. The figures for the inhibition in [14] and in test [15] were 77% and 44%, respectively.

Turning to `O=C(Cc1ccc2c(c1)OCO2)Cc1ccc2c(c1)OCO2`, the half-maximal effective concentration (EC50) in test [16] is above 10000 µM; in test [1] it was 251 µM; in test [17], 3160 µM; in [18] it was 1260 µM; in [19], 5010 µM; in test [2], 100 µM. This molecule showed a concentration for a half-maximal effect (EC50) in [3] of 158 µM.

With `CSc1ccc(/C=C(/Cc2ccc(SC)cc2)[N+](=O)[O-])cc1`, the EC50 in test [1] is 20 µM; in [2], 3.16 µM; in test [3] it was 39.8 µM. The Activity in [4] was 50%. Moreover, the outcome in [5], in test [6], in [7], in test [8], in test [9] and in [10] was Active. In addition, the result in test [13] was Active. Besides, the inhibition entry in test [11] and in test [12] was “inactive” in each case. Moreover, the inhibition in [14] came to 18%; in test [15], 25%.

Consider `CCNC(Cc1ccc(SC)cc1)Cc1ccc(SC)cc1`, for which the EC50 in test [16] is 15.8 µM; in [17] it was 12.6 µM; in test [18] it was 1260 µM; in [19], 25.1 µM. 2.2 µM corresponded to half-maximal inhibition in [20] (IC50). In addition, the inhibition in test [14] worked out at 92%; in test [15], 31%.

Take `COc1ccc(CC(Cc2ccc(OC)cc2)NC=O)cc1`: the EC50 in [16] is above 10000 µM; in test [1], 316 µM; in test [17], 1580 µM; in test [18], 31.6 µM; in [19], 3980 µM; in test [2], 200 µM. It took 200 µM to reach a half-maximal effect in test [3] (EC50). For the same molecule, the inhibition in test [14] came out at 18%; in [15] it was 8%.

Regarding `CSc1ccc(CC(C)N)cc1` (stereo not given) [4-METHYLTHIOAMPHETAMINE], the EC50 in [16] was 631 µM; in test [17] it was 316 µM; in [18], 20 µM; in [19], 25.1 µM. Besides, half-maximal inhibition in test [20] (IC50) required 0.2 µM.
